Inconclusive results are not listed. The source made the active and inactive calls.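 The calls were made as follows: active = dose curve fitted or showing a partial trend in at least two of three replicates; inactive = fewer than two replicates fitted or trending.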
What follows are compounds tested on parental HEK293, Na-free buffer, Tl+ flux FluoZin2 (assay: parental HEK thallium flux modulation in sodium-free buffer, dose response, counter-screen for KCC2 modulator project, HEK cells, counterscreen 3 (AID 1738)).
How it was run: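 Test system: parental HEK cells loaded with FluoZin2-AM thallium-sensitive dye / Benchmarks: 2 mM bumetanide, positive / Detection: kinetic fluorescence, 480 nm excitation, 540 nm emission / Read-out basis: EC50 from sigmoidal fit of thallium-flux slope / Also added: thallium stimulus, pH 7.3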
`COc1ccccc1N1CCN(C(=S)NC(=O)/C=C/c2ccccc2)CC1` was tested, and the EC50 was 1.14 µM (inactive). `O=C(NC(=S)Nc1nc(-c2cccc([N+](=O)[O-])c2)cs1)c1cc(Cl)ccc1Cl` was tested, and the EC50 was 22.4 µM (inactive). In the case of `COc1cc(NC(=S)NC(=O)c2ccco2)ccc1NC(=O)C(C)C`, the EC50 is reported as 3.63 µM (inactive). In the case of `NC(=S)N=Nc1c(O)n(Cc2ccccc2)c2ccccc12`, the EC50 is reported as 0.0719 µM (inactive). For `O=c1c2ccccc2[nH]c(=S)n1CCN1CCC(=C(c2ccc(F)cc2)c2ccc(F)cc2)CC1`, the EC50 was 4.82 µM (inactive). With `CC(C)c1ccc(OCC(=O)NNC(=O)c2cnccn2)cc1` the EC50 was 16.4 µM (inactive). For `O=C1OC(c2ccc(O)cc2)(c2ccc(O)cc2)c2ccccc21`, the EC50 was 15.4 µM (inactive). `COc1ccc(N2C(=S)N=C(Nc3cccc(C)c3)C23CCCCC3)cc1` gave an EC50 of 0.92 µM. Work on `CNC(=O)C(=O)Nc1nc(C23CC4CC(CC(C4)C2)C3)cs1` yielded an EC50 of 0.0611 µM. For `COC(=O)[C@@H](NC(=O)O[C@@H]1C(=O)c2ccc(OC)cc2O[C@H]1c1cccc(C(F)(F)F)c1)C(C)C`, the EC50 was 8.16 µM (inactive). `Fc1cccc(F)c1/C=N/NC(=S)Nc1cccnc1` was tested, and the EC50 was 8.33 µM (inactive). For `N=C1SCC(=O)N1c1ncc(Cc2cccc(Cl)c2)s1`, the EC50 was 4.43 µM (inactive). Compound `CCOc1cccc(C(=O)NC(=S)Nc2cccc(C)c2)c1` has an EC50 of 0.345 µM. `Oc1ccccc1/C=N/Nc1nc2ccccc2o1` was tested, and the EC50 was 9.46 µM (inactive). For `Cc1onc(-c2ccccc2Cl)c1C(=O)NC(=S)Nc1ccc(C(C)C)cc1`, the EC50 was 0.262 µM.
